From PubChem
Compounds with a hit are over-represented: about 1.4% of the library has one in this group of screens.
UCH37 DUB inh: blocks the human deubiquitinase UCH37; Q9Y5K5; purified proteasome/UCH37, Ub-AMC cleavage fluorescence; inhibition, % (test concentration not listed); 0.33% of 330,000 active; AID 588478;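 active = mean inhibition over replicate wells above about 20%, limit read from the data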;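 also: 0% = compound-free wells with enzyme and 100% = wells lacking proteasome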
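Material: Human UCH37 enzyme supplied as purified proteasome complex | Schedule: 30 min compound-proteasome preincubation then 25 min substrate reaction, room temperature | Detection: AMC fluorescence from Ub-AMC cleavage, excitation 355 nm, emission 460 nm | Benchmarks: Wells without proteasome as full block, compound-free enzyme plus substrate as uninhibited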
CTSL1 counter: blocks F. hepatica cathepsin L1 in PFM18AAP counter-screen; AID 1906; recombinant F. hepatica cathepsin L1, Z-Leu-Arg-MCA fluorescence; 0.49% of 300,000 active; inhibition, % at 5.96 µM;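 active = inhibition above the mean of all tested compounds plus 3 SD, set per screening campaign, cut at about 17% in these data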;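 also: 0% = plate median of test compound wells and 100% = 1 µM Z-Phe-Ala-diazomethylketone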
UBC9 SUMO inh: blocks human SUMOylation mediated by UBC9; P63279; HTRF SUMOylation assay, SAE1/SAE2 + UBC9, in vitro; inhibition, % at 35 µM; 0.36% of 290,000 active; AID 2006; in the data active = inhibition above about 50%, passing the limit was not always enough
Neddyl block: inhibitors of human cullin neddylation. P61081+Q13564. TR-FRET cullin neddylation, biochemical. inhibition, % at 25 µM. 0.58% of 360,000 active. AID 651699; in the data active = inhibition above about 36%
Target sequence (P61081 whole entry, looked up): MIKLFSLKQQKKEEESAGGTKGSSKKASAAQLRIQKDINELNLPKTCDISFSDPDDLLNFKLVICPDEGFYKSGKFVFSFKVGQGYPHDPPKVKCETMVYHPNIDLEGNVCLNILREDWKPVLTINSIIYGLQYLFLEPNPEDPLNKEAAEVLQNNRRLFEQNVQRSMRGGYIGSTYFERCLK
Target sequence (Q13564 whole entry, looked up): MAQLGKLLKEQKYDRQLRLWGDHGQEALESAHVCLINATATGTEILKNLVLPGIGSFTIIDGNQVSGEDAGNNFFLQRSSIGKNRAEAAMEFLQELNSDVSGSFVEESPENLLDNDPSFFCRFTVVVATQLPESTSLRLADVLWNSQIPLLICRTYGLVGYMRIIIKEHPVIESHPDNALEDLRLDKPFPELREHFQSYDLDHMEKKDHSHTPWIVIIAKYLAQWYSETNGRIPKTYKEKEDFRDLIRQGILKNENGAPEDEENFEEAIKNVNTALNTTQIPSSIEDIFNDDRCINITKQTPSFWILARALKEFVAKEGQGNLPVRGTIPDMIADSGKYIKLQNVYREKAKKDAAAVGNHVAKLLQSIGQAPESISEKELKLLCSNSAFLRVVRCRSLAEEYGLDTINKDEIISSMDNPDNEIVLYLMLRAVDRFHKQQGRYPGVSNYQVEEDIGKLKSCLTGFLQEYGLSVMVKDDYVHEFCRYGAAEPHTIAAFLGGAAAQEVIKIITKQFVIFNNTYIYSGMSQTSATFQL
Neddyl conf: confirmation of human cullin neddylation inhibitors. shares compounds with Neddyl block. TR-FRET cullin neddylation biochemical assay. calls only at 25 µM. 13% of 1,800 active. AID 652217; in the data active = inhibition above about 40%;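 also: neddylation substrate is the cullin 1 ring ligase complex with SKP2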
Active calls of the source: *.

What do the screens show for `COc1ccc(C=NNC(=O)Nc2cccc3nsnc23)cc1`?
UCH37 DUB inh: -194.4

What do the screens show for `COCc1cc(C)nc2sc(C(=O)N3CCN(c4ccccc4)CC3)c(N)c12`?
UCH37 DUB inh: -12.3; CTSL1 counter: -3.1; UBC9 SUMO inh: 19.2; Neddyl block: 41.0*; Neddyl conf: inactive

How did CC1(C)Nc2ccccc2C(=O)N1NC(=O)c1ccccc1 do in these assays?
UCH37 DUB inh: -99.7; CTSL1 counter: -1.5; UBC9 SUMO inh: 0.4; Neddyl block: 39.3*; Neddyl conf: inactive

Results for CC(=NN1CCN(C2c3ccccc3-c3ccccc32)CC1)c1cccnc1 ?
UCH37 DUB inh: 5.5

Results for O=C(NN=Cc1coc2ccccc2c1=O)c1ccc(Cl)cc1 ?
UCH37 DUB inh: -6.2

How did C[n+]1cn(CC(O)COCc2ccccc2)c2ccccc21 (stereo not given) do in these assays?
UCH37 DUB inh: -0.2; CTSL1 counter: -1.6; UBC9 SUMO inh: 23.4; Neddyl block: -4.0

Results for Cc1ccc(/C=N/NC(=O)c2cccc(S(=O)(=O)Nc3cccc(Cl)c3)c2)o1 ?
CTSL1 counter: -0.4; UBC9 SUMO inh: 61.0*; Neddyl block: 43.4*; Neddyl conf: inactive

Results for CC(C)NC(=O)/C(=C/c1ccco1)c1ccccc1 ?
UCH37 DUB inh: 5.3; CTSL1 counter: 3.0; UBC9 SUMO inh: 15.0; Neddyl block: 39.0*; Neddyl conf: inactive

Results for CCOc1cccc(C=NNc2ccc(S(=O)(=O)Nc3ccccc3C(=O)O)cc2[N+](=O)[O-])c1O ?
UCH37 DUB inh: 8.3; Neddyl block: -40.2

What do the screens show for `CCc1ccc(S(=O)(=O)/N=C2\C=C(Nc3ccc(O)cc3)C(=O)c3ccccc32)cc1`?
CTSL1 counter: 63.4*; UBC9 SUMO inh: -3.9; Neddyl block: -47.5

Results for O=C(CCCN1C(=O)/C(=C\c2cccs2)SC1=S)Nc1cccc(C(=O)O)c1 ?
UCH37 DUB inh: 3.9; CTSL1 counter: 4.3; UBC9 SUMO inh: 15.8; Neddyl block: -46.5

How did C[C@H](NC(=O)[C@H]1N2C(=O)c3ccccc3C2SC1(C)C)C(=O)N1CCN(C)CC1 (stereo not given in full) do in these assays?
UCH37 DUB inh: 4.0; CTSL1 counter: 21.1*; UBC9 SUMO inh: -3.0; Neddyl block: 9.7

Results for Cc1nc2c(C#N)cnn2c2c1CCN2CC1CCCO1 (stereo not given) ?
UCH37 DUB inh: 0.6; CTSL1 counter: 2.4; UBC9 SUMO inh: 17.4; Neddyl block: 43.1*; Neddyl conf: inactive

Results for COc1cc(C=NNC(=O)CNC(=O)/C=C/c2ccco2)cc(OC)c1OC ?
UCH37 DUB inh: 4.1

How did CCOc1cc(/C=C/C(=O)Nc2ccc(C(=O)NCCN(CC)CC)cc2)ccc1OCC(C)C do in these assays?
UCH37 DUB inh: -79.4; CTSL1 counter: 2.7; UBC9 SUMO inh: 8.3; Neddyl block: 53.8*; Neddyl conf: active

What do the screens show for `Cc1cc(=O)n2c(nc3ccccc32)[nH]1`?
UCH37 DUB inh: -105.1; CTSL1 counter: 3.3; UBC9 SUMO inh: -23.9

Results for COc1cccc([C@@H]2CC=C(C(=O)O)[C@H](c3ccc(F)cc3)N2S(=O)(=O)c2ccc(C)cc2)c1 ?
UCH37 DUB inh: 1.4; CTSL1 counter: 0.5; Neddyl block: 38.0*; Neddyl conf: inactive

How did COc1ccc(-n2c(SCC(=O)NN=C(C)c3cccnc3)nc3ccccc3c2=O)cc1 do in these assays?
UCH37 DUB inh: 2.8

How did CCOC(=O)C1=C(C(=O)OCC)c2ccc(OC)c(OC)c2C1 do in these assays?
UCH37 DUB inh: -5.5; Neddyl block: 40.8*; Neddyl conf: inactive

Results for COc1ccc(-c2cc3ccc(OCc4nn[nH]n4)cc3oc2=O)cc1OC ?
UCH37 DUB inh: -34.0; CTSL1 counter: 2.5; UBC9 SUMO inh: 27.6; Neddyl block: 57.7*; Neddyl conf: active

How did COc1ccccc1C=NNC(=O)C(=O)NN=Cc1ccccc1OC do in these assays?
UCH37 DUB inh: -81.6; Neddyl block: 40.4*; Neddyl conf: inactive

Results for CC(C)(C)OC(=O)NCCCCCNC(=O)c1nc[nH]c1C(=O)NCC(=O)OCc1ccccc1 ?
UCH37 DUB inh: 1.3; Neddyl block: -1.9

What do the screens show for `CC(=O)C(Cc1ccccc1)NC(=O)CN1c2cccc3cccc(c23)S1(=O)=O` (stereo not given)?
UCH37 DUB inh: -74.2; Neddyl block: 28.2*; Neddyl conf: inactive

Results for CCCOC(=O)C1=C(C)N(C)C(=O)NC1c1cc2c(cc1[N+](=O)[O-])OCO2 (stereo not given) ?
UCH37 DUB inh: -27.0; CTSL1 counter: 3.3; UBC9 SUMO inh: 28.7; Neddyl block: 42.5*; Neddyl conf: inactive

What do the screens show for `CC1CCCCC1=NNC(=S)Nc1cccnc1` (stereo not given)?
UCH37 DUB inh: 7.6

How did O=C(NN=C/C=C/c1ccccc1)c1cccc(Br)c1 do in these assays?
UCH37 DUB inh: 3.4

How did CC(=NNc1cc(C)nc(-c2ccccc2)n1)c1cccc([N+](=O)[O-])c1 do in these assays?
UCH37 DUB inh: 5.0

What do the screens show for `Cc1ccc(Oc2nc3c(C)cccn3c(=O)c2/C=C(\C#N)C(N)=O)cc1`?
UCH37 DUB inh: -13.8; CTSL1 counter: -5.8; UBC9 SUMO inh: 22.8; Neddyl block: 45.8*; Neddyl conf: inactive

How did N#CC(=Cc1ccncc1)c1ccccc1 do in these assays?
Neddyl block: -16.1

How did COc1ccc(CCN2C(=O)CSC2=NNC(=O)c2ccccc2F)cc1OC do in these assays?
UCH37 DUB inh: 1.6

How did O=C(CCCOc1ccc(Cl)cc1Cl)NN=Cc1cccc([N+](=O)[O-])c1 do in these assays?
UCH37 DUB inh: 0.9

Results for c1cnc2cc(-c3ccsc3)ncc2c1 ?
UCH37 DUB inh: 3.0; Neddyl block: 44.5*; Neddyl conf: active

Results for COc1ccc2nc3sc(C(=O)N4CCN(C)CC4)cc3cc2c1 ?
UCH37 DUB inh: -40.1; CTSL1 counter: 9.7; UBC9 SUMO inh: 8.7; Neddyl block: 33.1

What do the screens show for `CCCCn1c(=NC(=O)c2cccnc2)c(C(=O)OCC)cc2c(=O)n3ccccc3nc21`?
UCH37 DUB inh: -140.6; UBC9 SUMO inh: 18.7

Results for COc1ccc(C=NNC(=O)c2ccco2)cc1Cn1nc(C)cc1C ?
UCH37 DUB inh: 6.6

Results for C(=NN1CCN(Cc2ccccc2)CC1)c1ccc(-c2ccccc2)cc1 ?
UCH37 DUB inh: 7.9

Results for CCCNC(=O)Cn1c(=O)/c(=C/c2ccc(-c3cccc([N+](=O)[O-])c3)o2)s/c1=C\C(=O)C(C)(C)C ?
UCH37 DUB inh: 6.1; Neddyl block: -10.8

How did COC(=O)c1ccc(COc2ccc(C)c(C)c2)o1 do in these assays?
UCH37 DUB inh: 0.9; CTSL1 counter: -0.6; UBC9 SUMO inh: -3.7; Neddyl block: -1.6

What do the screens show for `COc1ccc(Cl)cc1NC(=O)CC(C)=NNC(=O)C(=O)NCc1ccccc1`?
UCH37 DUB inh: 2.7

What do the screens show for `C/C(=N\NC(=O)c1ccc(N2CCCC2=O)cc1)c1ccc(O)cc1O`?
CTSL1 counter: 1.1; UBC9 SUMO inh: 4.8; Neddyl block: 62.7*; Neddyl conf: inactive

Results for Cc1ccn2c(=O)c(C(=O)NCCCN3CCCC3=O)c(O)nc2c1 ?
UCH37 DUB inh: -91.0; CTSL1 counter: 50.0*; UBC9 SUMO inh: 5.0; Neddyl block: 47.8*; Neddyl conf: active

What do the screens show for `COC(=O)C1=C(C)Nc2sc(C(N)=O)c(N)c2C1c1ccncc1` (stereo not given)?
UCH37 DUB inh: -23.4; CTSL1 counter: 7.7; UBC9 SUMO inh: 2.8; Neddyl block: 41.9*; Neddyl conf: inactive
